Screening results (PubChem BioAssay)
The list is not random: actives were taken first. Their share in the collection is about 1.8%.
proCasp7 act: activates human procaspase-7, counter-screen for procaspase-3 activators; P55210; recombinant procaspase-7, Ac-DEVD-pNA absorbance 405 nm; D23A/D198A/D206A triple mutant, cannot self-cleave; scale: DMSO 0, 5 µM enzyme 100; activation, % at 8.5 µM; hit rate 0.093% among 330,000;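 active means percent activation above the screen-wide mean plus 3 SD, cut at about 25% in these data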
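Assay system: Uncleavable procaspase-7 mutant enzyme | Input: 2 µM procaspase-7 mutant as dispensed | Timing: 1 h compound preincubation, 2 h substrate cleavage, 25 °C | Repeats: One well per compound | Control set: DMSO wells as 0%, DMSO with 5 µM added PC-7 as 100% | Technique: Epi-absorbance of released pNA at 405 nm, two timepoints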
proCasp3 act: activators of human procaspase-3; P42574; recombinant procaspase-3 D3A, Ac-DEVD-pNA absorbance 405 nm; activation, % at 8.5 µM; hit rate 0.11% among 330,000;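 active means activation above the mean of all tested compounds plus 3 SD, cut at about 21% in these data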
Target sequence (P42574 whole entry D9A/D28A/D175A): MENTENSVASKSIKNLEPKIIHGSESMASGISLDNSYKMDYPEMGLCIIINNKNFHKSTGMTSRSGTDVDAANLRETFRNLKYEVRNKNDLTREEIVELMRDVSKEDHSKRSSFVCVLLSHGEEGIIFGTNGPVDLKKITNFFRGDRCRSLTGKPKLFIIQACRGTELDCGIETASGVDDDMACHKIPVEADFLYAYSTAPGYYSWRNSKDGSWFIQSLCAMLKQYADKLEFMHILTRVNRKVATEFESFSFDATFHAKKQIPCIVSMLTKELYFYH
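Evaluation: percent activation relative to control range; Material: Procaspase-3 D3A mutant, all three cleavage aspartates alanine; Compound: single dose, 8.5 µM nominal compound, 0.8% DMSO; Replication: one well per compound; Signal: absorbance at 405 nm, 0 and 120 min; Schedule: 1 h preincubation plus 2 h reaction at 25 °C.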
ZTA DNA inh: counter-screen for EBNA-1 inhibitors: inhibitors of Epstein-Barr virus ZTA; AID 2234; P03206; hit rate 0.15% among 320,000; inhibition, % at 11 µM; ZTA-DNA binding, fluorescence polarization; in the data active means inhibition above about 33%
Apaf1 inhib: blocks human Apaf-1 apoptosome activity; reconstituted apoptosome caspase-3 activity, DEVD-Rh110 fluorescence; inhibition, % at 20 µM; hit rate 0.71% among 330,000; AID 489030; active means inhibition of at least 40% at 20 µM
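detection = Rh110 fluorescence intensity | test system = biochemical Apaf-1 apoptosome reconstitution | also added = cytochrome c and DEVD-Rh110 substrate | schedule = 30 min plus 50 min, RT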
EBNA-1 inh: blocks EBNA-1 binding to DNA | EBNA-1 DNA binding, fluorescence polarization | inhibition, % at 14.8 µM | hit rate 0.34% among 300,000 | AID 1950; in the data active means inhibition above about 28%
GSTO1 inh: GSTO1 inhibition, counter-screen for RBBP9 inhibitors; P78417; recombinant GSTO1, activity-based probe fluorescence polarization; inhibition, % at 5.96 µM; hit rate 1.1% among 300,000; AID 1974;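 active means inhibition above the campaign mean inhibition plus 3 SD, cut at about 35% in these data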
Target sequence (P78417 whole entry, looked up): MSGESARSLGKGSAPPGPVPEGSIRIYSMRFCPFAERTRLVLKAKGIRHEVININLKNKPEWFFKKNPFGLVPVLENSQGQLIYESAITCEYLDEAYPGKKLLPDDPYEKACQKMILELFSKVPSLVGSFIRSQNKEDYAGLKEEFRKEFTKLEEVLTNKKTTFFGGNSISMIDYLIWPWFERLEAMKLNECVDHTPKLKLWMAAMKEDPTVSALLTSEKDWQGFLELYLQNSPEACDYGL
GSTO1 inh conf: GSTO1 (human) inhibition, confirmation; shares compounds with GSTO1 inh; recombinant GSTO1, probe fluorescence polarization; inhibition, % at 5.96 µM; hit rate 54% among 2,400;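 active means inhibition above the primary screen's cutoff, its mean inhibition plus 3 SD, cut at about 35% in these data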;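 further: loss of polarization as inhibitors block binding of rhodamine sulfonate ester activity probe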
GSTO1 recomb ABPP: blocks recombinant human glutathione S-transferase omega 1; shares compounds with GSTO1 inh; recombinant GSTO1, gel ABPP SE-Rh probe fluorescence; inhibition, % at 1 µM; hit rate 30% among 130; AID 463110;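 active means inhibition of the enzyme GSTO1 above about 75%, limit read from the data; inactive means inhibition below that limit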
Of the large screens only hits and unclear results are named; the others gave an inactive call (follow-up assays come after a bar, where shown).

Clc1ccc(C[n+]2c(-c3ccccc3)cc(-c3ccccc3)cc2-c2ccccc2)cc1	Apaf1 inhib 52
COc1cc(/C=C/[N+](=O)[O-])ccc1O	none
COCC(C)OC(=O)c1c(N)n(Cc2ccco2)c2nc3ccccc3nc12 (stereo not drawn)	Apaf1 inhib 61, GSTO1 inh 59 | GSTO1 inh conf inactive
CN(C)C(=O)Oc1ccc(OCc2n(C)c3ccccc3[n+]2C)cc1	none
C=CCN1CCc2cccc3c2[C@H]1Cc1ccc(O)c(O)c1-3	GSTO1 inh 87 | GSTO1 inh conf inactive
O=c1[nH]c(=S)[nH]c(O)c1/C=N/N1CCOCC1	none
Nc1c(C(=O)OC2CCCCC2)c2nc3ccccc3nc2n1CC1CCCO1 (stereo not drawn)	GSTO1 inh 42 | GSTO1 inh conf inactive
Cc1ccc(S(=O)(=O)N[C@@H](CCCCN)C(=O)CCl)cc1	none
CN(C)[C@@H]1C(=O)C(C(N)=O)=C(O)[C@@]2(O)C(=O)C3=C(O)c4c(O)cccc4[C@@](C)(O)C3C[C@@H]12 (stereo partly drawn)	GSTO1 inh 72
CCOc1cc2c(cc1OCC)-n1cccc1C(c1cccc(F)c1)NC2 (stereo not drawn)	none
COc1ccccc1N1C(=O)NC(=O)/C(=C/c2ccc([N+](=O)[O-])s2)C1=O	GSTO1 inh 42
CCN1/C(=C\C=C\C2=[N+](CC)c3ccccc3C2(C)C)C(C)(C)c2ccccc21	Apaf1 inhib 56
CC(=Nc1ccccc1N)c1c(O)n(C)c(=O)n(C)c1=O	none
CCN(CC)c1ccc(/C=C/[N+](=O)[O-])cc1	GSTO1 inh 36
CCc1ccc2nc(N3CCC(C(=O)N4CCC5(CC4)OCCO5)CC3)sc2c1	none
COC(=O)C1=C(c2ccc(S(C)(=O)=O)cc2)C[C@@H]2CC[C@H]1N2C(=O)NCC1CC1	none
CCCCn1c(N)c(C(=O)OCCOC)c2nc3ccccc3nc21	none
COC(=O)C1C(O)C(C)C(O)C(C)/C=C\C=C(/C)C(=O)Nc2c(C)c(OC(C)=O)c3c(c2O)C(=O)C(C)=C2OCOC(=C23)/C(C)=C/C(C)(O)C(O)C(C)C1O (stereo not drawn)	GSTO1 inh 69
Cc1nc(Cl)sc1C(=O)Nc1ccc2ccccc2c1	GSTO1 inh 55 | GSTO1 inh conf 54
CC(C)CCOC(=O)c1c(N)n(CC2CCCO2)c2nc3ccccc3nc12 (stereo not drawn)	GSTO1 inh 53 | GSTO1 inh conf inactive
CC[n+]1c(/C=C/N(C)c2ccccc2)sc2ccc(Cl)cc21	none
O=C1NC(=O)N(Cc2ccco2)C(=O)/C1=C/c1ccc(-c2cccc([N+](=O)[O-])c2)o1	GSTO1 inh 40 | GSTO1 inh conf inactive
CCN(CC)c1ccc(N=Cc2c(O)[nH]c(=O)[nH]c2=O)cc1	GSTO1 inh 56 | GSTO1 inh conf inactive
CC1CN=C(NCCc2ccccc2)S1 (stereo not drawn)	none
COc1ccccc1-n1c(O)c(/C=N/NC(=S)Nc2ccccc2)c(=O)[nH]c1=S	none
O=S(=O)(c1ccc(Cl)cc1)N1CC1c1ccccc1 (stereo not drawn)	GSTO1 inh 35
CN(C)c1ccc(/C=C/C=C/c2sc3ccccc3[n+]2C)cc1	ZTA DNA inh 45, EBNA-1 inh 32
O=C1NC(=O)C(=Cc2ccc(Oc3ccc([N+](=O)[O-])cc3)cc2)C(=O)N1	Apaf1 inhib 43, GSTO1 inh 49
COc1cc2[nH]c(=O)n(-c3cccc(Cl)c3)c(=O)c2cc1OC	none
CN(C)[C@@H]1C(=O)C(C(N)=O)=C(O)[C@@]2(O)C(=O)C3=C(O)c4c(O)ccc(Cl)c4[C@@](C)(O)[C@H]3C[C@@H]12	GSTO1 inh 45 (no result: Apaf1 inhib)
NC1=NC(c2cccnc2)n2c(nc3ccccc32)N1 (stereo not drawn)	none
CCOC(=O)c1c(NC(=O)c2c(N)n(CCCOC)c3nc4ccccc4nc23)sc2c1CCCC2	none
Cc1cc(=O)[nH]c(CCl)n1	GSTO1 inh 67 | GSTO1 inh conf 90 | GSTO1 recomb ABPP inactive
COc1cc2[nH]c(=O)n(-c3ccccc3)c(=O)c2cc1OC	none
COc1cc(N)c(Cl)cc1C(=O)NC1CN2CCC1CC2 (stereo not drawn)	none
CC(C)C[C@H]1C(=O)N2CCCC2[C@]2(O)O[C@](NC(=O)[C@@H]3C=C4c5cccc6[nH]cc(c56)CC4N(C)C3)(C(C)C)C(=O)N12 (stereo partly drawn)	Apaf1 inhib 87, GSTO1 inh 48
O=[N+]([O-])c1cc(S(=O)(=O)c2ccc(O)c([N+](=O)[O-])c2)ccc1O	GSTO1 inh 40 | GSTO1 inh conf 49
Cc1ccc(S(=O)(=O)N2CC2(C)CCl)cc1 (stereo not drawn)	GSTO1 inh 44 | GSTO1 inh conf 67 | GSTO1 recomb ABPP inactive
COc1c2c(cc3c1OCO3)CCN(C)C2	none
CN1CCN(c2ncc(C=O)s2)CC1	none
CC(C)[C@H]1C(=O)N2CCC[C@H]2[C@]2(O)O[C@](NC(=O)[C@@H]3C=C4c5cccc6[nH]cc(c56)C[C@H]4N(C)C3)(C(C)C)C(=O)N12	Apaf1 inhib 95, GSTO1 inh 59 | GSTO1 inh conf inactive
C=CCn1c(O)c(N=Nc2c(C)n(C)n(-c3ccccc3)c2=O)c(=O)[nH]c1=S	GSTO1 inh 36
CCn1c(NN=O)nc2ccccc21	none
O=C1C=Cc2ccccc2C1=O	Apaf1 inhib 62
CCCCn1c(N)c(C(=O)OCC2CCCO2)c2nc3ccccc3nc21 (stereo not drawn)	GSTO1 inh 81 | GSTO1 inh conf inactive
CNCCc1ccc(O)c(O)c1	GSTO1 inh 73 | GSTO1 inh conf inactive
Cc1cc(OCC(=O)N2CCC(C(=O)O)CC2)c2c3c(c(=O)oc2c1)CCC3	none
Cc1cc(=O)[nH]c(SCc2nc3ccccc3c(=O)n2-c2ccccc2C)n1	none
